Laboratory results reported in the EternaBench riboswitch data.

System: MS2 coat protein
Assay: apparent Kd, MS2 coat protein; higher = weaker binding; RNA-MaP array
How it was run: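 Designed RNAs were produced on an Illumina sequencing chip by transcription of sequenced DNA templates. Binding to fluorescently labeled MS2 coat protein (1.5 nM to 3 μM) was measured at room temperature with or without input ligand. The apparent Kd is the median of per-cluster binding-curve fits. Designs were excluded when measured on fewer than 10 clusters.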

[1] = designed as: OFF switch for flavin mononucleotide, no ligand
[2] = ligand present: flavin mononucleotide, designed as: OFF switch for flavin mononucleotide
[3] = designed as: ON switch for flavin mononucleotide, no ligand
[4] = ligand present: flavin mononucleotide, designed as: ON switch for flavin mononucleotide
[5] = designed as: OFF switch for tryptophan, no ligand
[6] = ligand present: tryptophan, designed as: OFF switch for tryptophan
[7] = designed as: OFF switch for theophylline, no ligand
[8] = ligand present: theophylline, designed as: OFF switch for theophylline

Row | Sequence | apparent Kd [1] [µM] | apparent Kd [2] [µM] | apparent Kd [3] [µM] | apparent Kd [4] [µM] | other results
1 | AUUAGGCGGCAGAAGGCCCAUACCCGGACAUGAGGAUCACCCAUGUACUCGUUUCGCCAUAUCAGGGAGGAUAUGCCAACAACU | 0.0175 | 0.0158 | – | – | –
2 | ACUCCCGCAGAAGGAUAUCCUGACUGAACGAUCGACAUGAGGAUCACCCAUGUGUCUCCGUCGAGGGAGAAGGUCUGCUGUGAC | – | – | 0.0187 | 0.00798 | –
3 | GAUGGUGUCAAGGAUAUUCCUAGCGGCUCGUUCGAAGAAGGUGAUACAUGAGGAUCACCCAUGUCCCUCCAUUU | 0.0182 | 0.0169 | – | – | –
4 | AAUGGAGUCGAGAAGGCAGCGACCCACUAAACCUGAGGAUAUCGUCUCCGAAAAUGGGUGGGUGUACAUGAGGAUCACCCAUGU | 0.0952 | 0.122 | – | – | –
5 | UGAGUCUAAGGAUAUGCUGCCGACAACAUGAGGAUCACCCAUGUCUUUCGUUGUUCGCCGGCAGAAGGUAGCAAUU | 0.561 | 0.262 | – | – | –
6 | UCGCCAUUGACGGCCGCCACUCAAUGGUCUUCUCUGAACAUAAUUAACAUGAGGAUCACCCAUGUGAGGACCGGGUCGGUUAGAC | – | – | – | – | apparent Kd [5]: 0.0195 µM; apparent Kd [6]: 0.0323 µM
7 | UAGAGCGGCAACAUGAGGAUCACCCAUGUGGGCGAUGAGGCUCAGGAUAUACACCACCGCUGGACGUAGAAGGGAGACUCGCCG | 0.0411 | 0.0201 | – | – | –
8 | UUACCAGCAGGAUAUUCAUCUGUUAACAUGAGGAUCACCCAUGUCUCGUGAUCGAACUAGGAAGAAGGGCUUAUAC | 0.0744 | 0.0773 | – | – | –
9 | AUAAUCAAAGGAUAUGGCUAAGCACACAUGAGGAUCACCCAUGUGAUCGUUCGUACAGUUCCAGAAGGUUGGUCCA | 0.015 | 0.0133 | – | – | –
10 | ACGAAUGGUUCAACAUGAGGAUCACCCAUGUGAUCUUCCAUUCAGGAUAUGUGUAGUAGAUCUCAACAGAAGGGAAUAAAAUAG | 0.0358 | 0.0387 | – | – | –
11 | AGGAGCGGAAUAGGAUAUUGUAGAUAUAUCAAACAAGAAGGAUUAGCUAACAUGAGGAUCACCCAUGUGGGAUCAAACUCACUC | 0.0827 | 0.127 | – | – | –
12 | AAAAUAGCAGGAUAUACAUGAGGAUCACCCAUGUCAAGACAGCACGGUGCAAGGUAGGGUAGAAGGGCUAAUUG | 0.0227 | 0.0301 | – | – | –
13 | CGUCCACAUGAGGAUCACCCAUGUACACGCGAUCAAGGAUAUCGCGAUAACACAAUAGUGCGAGAAGGUGAUGUAC | – | – | 0.148 | 0.0796 | –
14 | UAUAGUUAAAAGGAUAUCGAAAACAAGCGUAAACGAGAAGGUUUAACAUGAGGAUCACCCAUGUAAGGAGAUGG | 0.0584 | 0.139 | – | – | –
15 | CGACAUUAGUAGAAGGAGGAGUAGCGAUAGAGCCUAGGAUAUACGAACAAAUACAUGAGGAUCACCCAUGUUGACGAUCCAUCA | 0.049 | 0.0458 | – | – | –
16 | UCGGCUUCCCAAGGAUAUGAGGUGCUUAUCGACAUGAGGAUCACCCAUGUAAAACUAGCUGCCAUUCAGAAGGUGGACACGCGC | – | – | 0.017 | 0.00778 | –
17 | GAAUGUUGGAAGAAGGCACGCCCUGCAUGGCGGUGAGGAUAUUCCGUACUUGGAGUGGAAACAUGAGGAUCACCCAUGUAAGUA | 0.0368 | 0.037 | – | – | –
18 | ACCCAACAUGAGGAUCACCCAUGUGCAUGCCUCGGAGGAUAUGACCUCAUUCAUCUUUGAUCAGAAGGCCGAUCGC | – | – | 0.113 | 0.026 | –
19 | UCUCAGUGAGGAUAUCGAACAGACCUUUGUGUGCUAAUUUUCGAGAAGGCACAUGAGGAUCACCCAUGUGACUC | 0.0546 | 0.0497 | – | – | –
20 | AUUCCACAUGAGGAUCACCCAUGUUCUGCUCUGCAUGGAAACAGAAGGAUUCGCGUCAGGUCGAAAUAGGAUAUGUUGUCAAAG | 0.0336 | 0.0285 | – | – | –
21 | UGGUGGAAGACAUGAGGAUCACCCAUGUUCGUAGAUGCCGAGCAGGAUAUUAGAUCAUAAACCAGUAAGAAGGGCUGAGUGUCU | – | – | 0.0318 | 0.0261 | –
22 | CAUCGGGCGGUAAAUGGCGGGUACGGUGAUACCAGUUUUUGAUUUAACCCUUGGCAGCACUAUACAUGAGGAUCACCCAUGUAAU | – | – | – | – | apparent Kd [7]: 0.018 µM; apparent Kd [8]: 0.03 µM
23 | AUAUUCGUUCAGGAUAUGUUAAGCUCACGCCUAACAGAAGGGAAUACAUGAGGAUCACCCAUGUGGUGAUGGGA | 0.498 | 0.426 | – | – | –
24 | AUAAAAUGCUUAGGAUAUGUAACAGCAUGCACAUGAGGAUCACCCAUGUUAUAUUUAGUGGAAUGACAGAAGGAAGUAGAGACU | – | – | 0.0186 | 0.0135 | –
25 | AAACAGAGCAGAGGAUAUAUGAUAUGCCGAACAUGAGGAUCACCCAUGUCUUCGCGUAGCGCCCCAUAGAAGGCUGAUAGCAAC | – | – | 0.0166 | 0.014 | –
26 | GUGAGACAUGAGGAUCACCCAUGUUAGGAUAUUAAACUGGUUUAGUCUGUGACCGACGUAAGAAGGAACUUGAU | 0.0131 | 0.0117 | – | – | –
27 | GUUCGCUGAGGAUAUACAUGAGGAUCACCCAUGUUCAAGUCUCGUGACUGUUCCCAGCGUAGAAGGCAGCGGUG | 0.00762 | 0.00885 | – | – | –
28 | UUAUGUCGGUAGGAUAUUAGACGUGGUUAUACGUAAGAAGGACCAACAUGAGGAUCACCCAUGUGAGAUAGUUC | 0.0144 | 0.0247 | – | – | –

Row | Sequence | apparent Kd [1] [µM] | apparent Kd [2] [µM] | apparent Kd [3] [µM] | apparent Kd [4] [µM] | other results
29 | AGGUGUCCAGGAGGAUAUGAUUGCAACACGCCCUCAGAAGGCCUUAUAUACAAAGCAUACAUGAGGAUCACCCAUGUAAUUGGA | – | – | 0.00874 | 0.00911 | –
30 | GUGGCACUCCUAGGAUAUUCACCUUGCGUAGAAAGACAUGAGGAUCACCCAUGUGUCUCUUAUUUGAAGAAGGAGGAACCUCGG | – | – | 0.0127 | 0.013 | –
31 | AUACGGCGGUAAAAUCAGAGAGUAAAAGAUACCAGCAAUAAUAAAUGCCCUUGGCAGCUUCUGACAUGAGGAUCACCCAUGUAAA | – | – | – | – | apparent Kd [7]: 0.0153 µM; apparent Kd [8]: 0.0291 µM
32 | GAAUUUCGGAAGAAGGGACUCGAUCAGUUCAGGUCAGGAUAUUCACAUGAGGAUCACCCAUGUCCAUCAGCAUGACGUUUCCAC | 0.0109 | 0.0147 | – | – | –
33 | UCGCCGCUGGAGACAUGAGGAUCACCCAUGUGGUCUUUCGUAAGAAGGUGCCUAUAGAACUUUUGCAAGGAUAUUACGCCGGAG | 0.217 | 0.113 | – | – | –
34 | UACAUGAGGAUCACCCAUGUCAAUUGUAGAUCGCUCAACGGCAGAAGGCGCAACCCGAUCGGGAGCGAGGAUAUGCCUCGUUAA | 0.0265 | 0.0271 | – | – | –
35 | UCUAUUAACUAAGGAUAUAGAACAGGCCGGAUUUUGUUGCGUCUGACAUGAGGAUCACCCAUGUUCUAGAAGGUAGACUGCUGC | 0.0133 | 0.0117 | – | – | –
36 | UUAAAGGCACCUCAUGGGACUAUAAACCCGCGAGGACCGGUACGGCCGCCACUCGAAUAUCAACAUGAGGAUCACCCAUGUGGUU | – | – | – | – | apparent Kd [5]: 0.0218 µM; apparent Kd [6]: 0.0485 µM
37 | AAUAUAAACGUCAGGAUAUUCACGAUAAACAAAUAGAAGAAGGGACAUGAGGAUCACCCAUGUAAACAUGAGUA | 0.0116 | 0.0183 | – | – | –
38 | ACAUGAGGAUCACCCAUGUUUUAUUCGAACUGGAAAUGACGUCAGGAUAUCACAAAUAGCAGCAAUGAGAAGGGACUAUAUAUG | – | – | 0.0116 | 0.00879 | –
39 | UGGUCAGAUGUAAGGAUAUUCGCUCUAAUUUCUCAGAAGAAGGUACAUGAGGAUCACCCAUGUAAUAAAGAAAA | 0.00938 | 0.0196 | – | – | –
40 | CAUGCUAACAUGAGGAUCACCCAUGUUCCGGCGUAAACUGCACAGGAUAUCGAGAAUUUACAAGCCGAGAAGGGUGCGUAGCAU | – | – | 0.195 | 0.0717 | –
41 | UGACCACAUGAGGAUCACCCAUGUCAGGAUAUAGGUACACUGGUACAGCCUUUUCGGCCUAGAAGGGACUCUCU | 0.00909 | 0.00842 | – | – | –
42 | AUUACAGACUACGGCGAUACAUGAGGAUCACCCAUGUCGAGUUAGGAUAUGCAACAAUACGGCCUGCAGAAGGAACCAAGAGGG | 0.0352 | 0.0323 | – | – | –
43 | UAUGGACAUGAGGAUCACCCAUGUGGUAGAUGCUUAGGAUAUUAGACAGGAUACAUGUACUAAGAAGGAAGAUGGU | – | – | 0.266 | 0.102 | –
44 | GAGCGACUAUGAGAUUGGACAUGAGGAUCACCCAUGUGAGACAGAAGGGCCUUGGCGCCCGUGAGGCAGGAUAUGUACCAAGCA | – | – | 0.0274 | 0.0196 | –
45 | CCGACCCAAGGAUAUACAUGAGGAUCACCCAUGUAUAAAAUAUACCAAGGUAAAAUAUGUAGAAGGAGGAUAUG | 0.00654 | 0.00617 | – | – | –
46 | UGGGAACGAGGAUAUACAUGAGGAUCACCCAUGUUCAAGAUUCGGGUAUAAUGCCUCAGUAGAAGGCGUAAGCA | 0.107 | 0.108 | – | – | –
47 | UAAGUGCUCACAUGAGGAUCACCCAUGUAUUUACUUAUGAGGAGAAGGAUCAAGGAGCAGCGGUGAUAGGAUAUCCUAAUAGAA | – | – | 0.033 | 0.0236 | –
48 | AAGCGUUCAGGAUAUACAUGAGGAUCACCCAUGUAAUGGAUGCUGCAUUACCGGGCGAGUAGAAGGGAAACGUC | 0.00609 | 0.00624 | – | – | –
49 | AGCUGGGCUGAGAAGGCGUAUCGCUGUUAAGUGACAUGAGGAUCACCCAUGUAAUUACGAGGCUACGAGGAUAUCAACUAUGGA | – | – | 0.0351 | 0.0155 | –
50 | UGUUGGGAAACAGGAUAUGAGCUUAAAGCACAAGGGAUUCGCACAUGAGGAUCACCCAUGUAACGUCAGAAGGGUUUGUUUGUA | 0.0512 | 0.0422 | – | – | –
51 | AGAGAGUCAGGAUAUAAAUAUAAAGAGAUAAAGCAAACAAUUUAGAAGGGACAUGAGGAUCACCCAUGUGAUAA | 0.0136 | 0.0127 | – | – | –
52 | AACAUGAGGAUCACCCAUGUACACUCAAUUCGGUAUCGCUGCAAGGAUAUUCGCGUUGGAUACAUGAAGAAGGUGCCCGUACCG | – | – | 0.092 | 0.0125 | –
53 | AUUAUGCAGUGAGAGGAUAUCAUCGAUAAGACAUGAGGAUCACCCAUGUGUGUCAGGGUUACACAUGAGAAGGCUCACCAAACUUU | – | – | 0.00728 | 0.00749 | –
54 | CGUUAAGAAUCGGCCGCCACUCCAUACGUGUGAAUCGCGGAUCGACAUGAGGAUCACCCAUGUCGGAGGACCGGGAUCCUCUUUC | – | – | – | – | apparent Kd (designed as: ON switch for tryptophan, no ligand): 0.035 µM; apparent Kd (ligand present: tryptophan, designed as: ON switch for tryptophan): 0.0233 µM
55 | UCCAGCAACGAGAAGGUACACAUGAGGAUCACCCAUGUCCGUUGACCGUCUCCAUGGGCGAUGGGUAAGGAUAUCGGGCAGAUG | – | – | 0.0689 | 0.0494 | –
